The results in this text go back to ChEMBL document CHEMBL1138466, “Isaindigotone derivatives: a new class of highly selective ligands for telomeric G-quadruplex DNA” (J Med Chem, 2009).

Experiment [1] can be described thus: Inhibition of human telomerase in human MCF7 cell free extract by TRAP-LIG assay. In outline: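 TRAP-LIG: MCF-7 protein extract (500 ng) extends TS primer in TRAP buffer (pH 8.3, 68 mM KCl) with 125 µM dNTPs and ligand, 20 min at 30 °C. Product purified to remove ligand, then PCR-amplified with ACX primer for 35 cycles. Products resolved on 16% PAGE with silver staining; IC50 computed from band optical density.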

Experiment [2] relates to Nucleic Acid. Nature of the experiment: Binding affinity to oligonucleotide HTG21 by florescence titration assay in presence of K+ solution. Format: nucleic-acid assay. The method in brief:
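Fluorescence titration at 25 °C in 10 mM Tris-HCl pH 7.2 with 100 mM KCl. HTG21 DNA added to ligand up to 0–2 µM final, with at least 10 min equilibration after each addition. Excitation at 343 or 353 nm depending on ligand. Binding constant Kb derived from the titration.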

Experiment [3] relates to Nucleic Acid. Nature of the experiment: Binding affinity to F21T human telomeric DNA assessed as change in melting temperature at 1 uM by FRET assay. Format: nucleic-acid assay. In outline: (§1)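 FRET melting of dual-labelled probes (FAM/TAMRA): G-quadruplex F21T or hairpin duplex F10T, 0.2 µM, in 10 mM Tris-HCl pH 7.2 with 60 mM KCl, ligand 1 µM. Emission read at 530 nm (excitation 470 nm) every 1 °C from 37 to 99 °C, with a 30 s hold before each reading. ΔTm is taken relative to the annealed probe without ligand.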

In experiment [4] the test system is Nucleic Acid. Nature of the experiment: Binding affinity to F10T hairpin duplex DNA assessed as change in melting temperature at 1 uM by FRET assay. Format: nucleic-acid assay. In outline:
as §1

Experiment [5] concerns CA46. Nature of the experiment: Induction of telomere shortening in human CA46 cells assessed as telomere length at 1.8 uM by telomeric restriction fragment assay. Format: functional. The method in brief: (§2)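 TRF length: HL60 or CA46 cells treated for 16 days with 0.9 or 1.8 µM ligand or 0.1% DMSO. Genomic DNA digested with HinfI/RsaI, run on 0.8% agarose, transferred to nylon membrane and baked at 120 °C for 20 min. Telomeric smears detected by Southern analysis.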

For experiment [6], the system named is HL-60. Nature of the experiment: Induction of telomere shortening in human HL60 cells assessed as telomere length at 0.9 uM by telomeric restriction fragment assay. Format: functional, cell-based. In outline: as §2
Experiment [7] deals with HL-60. Nature of the experiment: Cytotoxicity against human HL60 cells assessed as decrease in population doubling at 0.9 uM after 12 days. Format: functional, cell-based.
Experiment [8] has as its system HL-60. Nature of the experiment: Induction of telomere shortening in human HL60 cells assessed as telomere length at 1.8 uM by telomeric restriction fragment assay. Format: functional. In outline: as §2
Experiment [9] relates to HL-60. Description: Cytotoxicity against human HL60 cells at 4.5 uM after 12 days. Format: functional, cell-based.
Experiment [10] has as its system HL-60. Nature of the experiment: Cytotoxicity against human HL60 cells assessed as decrease in population doubling at 1.8 uM after 12 days. Format: functional, cell-based.
The subject of experiment [11] is CA46. Nature of the experiment: Cytotoxicity against human CA46 cells after 2 days by MTT assay. Conditions: CA46, 48 h. Format: functional, cell-based. The method in brief: (§3)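 MTT viability: HL60 or CA46 cells seeded at 1.0 × 10³ per well and exposed to a ligand concentration series for 48 h at 37 °C, 5% CO₂. MTT added for 4 h, then DMSO; absorbance read at 570 nm. Each dose tested in triplicate; IC50 taken from mean OD versus concentration curves.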

Experiment [12] deals with HL-60. Description: Cytotoxicity against human HL60 cells at 4.5 uM after 8 days. Format: functional, cell-based.
Experiment [13] relates to HL-60. Nature of the experiment: Cytotoxicity against human HL60 cells after 2 days by MTT assay. Format: functional, cell-based. Conditions: HL-60, 48 h. The method in brief: as §3
(Tetrazolium assays rely on reduction of a dye to a coloured formazan, in cell work by metabolically active cells.)

For experiment [14], the system named is HL-60. Nature of the experiment: Induction of senescence in human HL60 cells assessed as beta galactosidase activity at 0.9 uM for 16 days. Format: functional, cell-based. The method in brief:
(§4)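 SA-β-Gal staining: HL60 or CA46 cells treated continuously with 0.9 µM ligand or 0.1% DMSO for 16 days. Fixed in 2% formaldehyde/0.2% glutaraldehyde for 15 min, stained overnight at 37 °C with 1 mg/mL X-gal, then examined by light microscopy (×400). Repeated twice.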

In experiment [15] the test system is CA46. Nature of the experiment: Induction of senescence in human CA46 cells assessed as beta galactosidase activity at 0.9 uM for 16 days. Format: functional, cell-based. In outline: as §4
Experiment [16] deals with CA46. Description: Cytotoxicity against human CA46 cells assessed as decrease in population doubling at 0.9 uM after 12 days. Format: functional, cell-based.
Experiment [17] concerns Nucleic Acid. Description: Binding affinity to HTG21 DNA assessed as induction of guanine-rich DNA to G-quadruplex structure formation. Format: nucleic-acid assay. The method in brief: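 CD titration: HTG21 5 µM in 10 mM Tris-HCl pH 7.2, without or with 100 mM KCl. Annealed at 90 °C for 5 min, cooled slowly, held at 4 °C overnight. Ligand added at 0–5 mol equiv at 25 °C with at least 13 min equilibration per addition. Spectra recorded 230–450 nm in a 4 mm quartz cuvette.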

SMILES strings stand for the structures. Active and inactive are the calls of the source. No cut-off for these calls is given here.

On to `O=C(CCN1CCCCC1)Nc1ccc(/C=C2\CCn3c2nc2cc(NC(=O)CCN4CCCCC4)ccc2c3=O)cc1`, for which inhibition in experiment [1] was half-maximal at 9.3 µM (IC50). Also, the Kb in experiment [2] is 9.8 10^6 M-1. Moreover, the ΔTm in experiment [3] turned out to be 22 °C; in [4], 0 °C.
The like results for `O=C(CCN1CCCCC1)Nc1ccc(/C=C2\CCn3c2nc2ccc(NC(=O)CCN4CCCCC4)cc2c3=O)cc1` were, in that order, 15.2 µM, 8.1 10^6 M-1, 17.6 °C and 0.1 °C.
Take `O=C(CCN1CCCC1)Nc1ccc(/C=C2\CCn3c2nc2cc(NC(=O)CCN4CCCC4)ccc2c3=O)cc1`: the Activity in experiment [5] is listed as 2.3 kilobase; in [8], 1.1 kilobase. For the same molecule, the outcome in [6], in experiment [7], in [9], in experiment [10], in experiment [12] and in experiment [14] was Active. Moreover, the result in experiment [15], in experiment [16] and in experiment [17] was Active. The IC50 in [11] came out at 29 µM; in experiment [1], 7.8 µM; in [13] it was 33 µM. Also, in experiment [2], the Kb was 10.1 10^6 M-1. Further, the ΔTm was determined as 21.9 °C in [3] and 0.1 °C in experiment [4].
As for `CN(C)CCCNc1c2ccccc2nc2c1[nH]c1ccccc12`, the results for the ΔTm in experiment [3] and in experiment [4] were 10.4 °C and 5.7 °C, respectively.
As for `O=C(CCN1CCCC1)Nc1ccc(/C=C2\CCn3c2nc2ccc(NC(=O)CCN4CCCC4)cc2c3=O)cc1`, 9 µM corresponded to half-maximal inhibition in [1] (IC50). The Kb in experiment [2] is 7.2 10^6 M-1. Further, the ΔTm is 17.6 °C in experiment [3] and 0.4 °C in experiment [4].

Broadly, the IC50 is the concentration that gives 50% inhibition. The low end stands for greater potency in that assay, the high end for weaker potency in that assay. What is called ΔTm is the shift of the melting midpoint relative to a reference.
